Assay results from different studies.
Converted amounts (≈) assume the structure as drawn.
Observed: cell growth or viability

COc1cnccc1Cn1nc(-c2ccc(CO)o2)c2ccccc21 — inhibition (RBE; ATP luminescence; 46 µM; 72 h): 85%
COC(=O)CNC(=O)C(=O)OC — viability (HBL1; ATP luminescence; 1 µM; 5 days): 93.3%
NCCC(=O)Nc1ccccc1/N=c1\cc(-c2ccc3nc(N)oc3c2)oc2ccccc12 — inhibition (MDA-MB-468; CCK-8; 1 µM): 47.2%
CCc1nc(C(N)=O)c(Nc2ccc(N3CCC(N4CCN(C)CC4)CC3)c(OC)c2)nc1NC1CCOCC1 — GI50 (MV4-11; resazurin; 72 h): 26 nM
CC(=O)OC[C@H]1O[C@@H](n2cnc(N)nc2=O)[C@H](OC(C)=O)[C@@H]1OC(C)=O — viability (HBL1; ATP luminescence; 0.1 µM; 5 days): 105%
Nc1ccccc1/N=c1\cc(-c2ccc3c(c2)OCO3)oc2ccccc12 — inhibition (MDA-MB-468; CCK-8; 1 µM): 5.28%
C[C@H](Nc1ccc2c(c1)OCCn1cc(N3C(=O)OC[C@H]3C(F)F)nc1-2)C(N)=O — EC50 (MFE-280; ATP luminescence; 5 days): 42.1 nM
O=C(NO)c1ccc(CC(=O)N(CCO)c2ccccc2)cc1 — viability (HBL1; ATP luminescence; 1 µM; 5 days): 107%
Cc1n[nH]c2ccc3nc(-c4ccc(C(=O)N(C)CCN(C)C)nc4)c4c(c3c12)CCCCC4 — GI50 (MV4-11; resazurin; 72 h): 1100 nM
CNCCC(=O)Nc1ccccc1/N=c1\cc(-c2ccc3nc(N)oc3c2)oc2ccccc12 — inhibition (MDA-MB-468; CCK-8; 1 µM): 40.6%
Cc1n[nH]c2ccc3nc(-c4ccc(C(=O)N(C)CCN(C)C)cn4)c4c(c3c12)CCCCC4 — GI50 (MV4-11; resazurin; 72 h): 713 nM
O=C(CCCCCCC(=O)Nc1ccccc1)NO — viability (HBL1; ATP luminescence; 0.5 µM; 5 days): 49.7%
NCCCC(=O)Nc1ccccc1/N=c1\cc(-c2ccc3c(c2)OCO3)oc2ccccc12 — inhibition (MDA-MB-468; CCK-8; 1 µM): 8.13%
CC(=O)ON=C1C=CC(=C(C#N)c2ccccc2)C=C1 — IC50 (human Fibroblast; MTT; 72 h): 19.6 µg/mL (≈ 74 µM)
OCc1ccc(N(Cc2ccc(F)cc2)Cc2ccc(F)cc2)cc1Cl — inhibition (RBE; ATP luminescence; 46 µM; 72 h): 78%
O=C(Nc1ccc(Cl)cc1)C1CCCN(C(=O)c2cc(C(F)(F)F)cc(C(F)(F)F)c2)C1 (racemic) — viability (HBL1; ATP luminescence; 1 µM; 5 days): 92.8%
CN(C)CCNC(=O)c1ccc(-c2nc3ccc4[nH]ncc4c3c3c2CCCC3)s1 — GI50 (MV4-11; resazurin; 72 h): 157 nM
Oc1cccc(-c2nc(N3CCOCC3)c3oc4ncccc4c3n2)c1 — inhibition (MDA-MB-468; CCK-8; 1 µM): 2.69%
COCCN(Cc1ccc(F)cc1)c1ccc(CO)c(Cl)c1 — inhibition (RBE; ATP luminescence; 46 µM; 72 h): 75%
O=C(Nc1cccc(Br)c1)c1cccc(S(=O)(=O)N2CCCCCC2)c1 — viability (HBL1; ATP luminescence; 0.5 µM; 5 days): 110%
CCOC(=O)c1ccc(-c2nn(Cc3ccccc3)c3ccccc23)o1 — inhibition (RBE; ATP luminescence; 46 µM; 72 h): 35%
CCN(CC)CCNC(=O)c1ccc(-c2nc3ccc4[nH]ncc4c3c3c2CCCC3)cc1 — GI50 (MV4-11; resazurin; 72 h): 440 nM
CC(c1ccccc1)n1nc(-c2ccc(CO)o2)c2ccccc21 (stereo not shown) — inhibition (RBE; ATP luminescence; 46 µM; 72 h): 76%
O=C(/C=C/c1cccc(C(=O)NO)c1)NO — viability (HBL1; ATP luminescence; 1 µM; 5 days): 37.7%
COc1ccc2/c(=N/c3ccccc3NC(=O)[C@@H](N)CO)cc(-c3ccc4c(c3)OCCO4)oc2c1 — inhibition (MDA-MB-468; CCK-8; 1 µM): 15.1%
CCN(Cc1cccc(Cl)c1)c1ccc(CO)c(Cl)c1 — inhibition (RBE; ATP luminescence; 46 µM; 72 h): 59%
CN(C)CCNC(=O)c1ccc(-c2nc3ccc4[nH]ncc4c3c3c2CC(F)(F)CC3)cc1 — GI50 (MV4-11; resazurin; 72 h): 112 nM
OCc1ccc(-c2nn(Cc3ccccn3)c3ccccc23)o1 — inhibition (RBE; ATP luminescence; 46 µM; 72 h): 70%
Cc1n[nH]c2ccc3nc(-c4ccc(C(=O)N(C)CCN(C)C)cc4)c4c(c3c12)CCC(F)(F)C4 — GI50 (MV4-11; resazurin; 72 h): 814 nM
OCCc1ccc(-c2nn(Cc3ccccc3)c3ccccc23)o1 — inhibition (RBE; ATP luminescence; 46 µM; 72 h): 21%
NC(=O)C1CCCN1C(=O)Nc1ccccc1/N=c1\cc(-c2ccc3c(c2)OCCO3)oc2cc(F)ccc12 (stereo not shown) — inhibition (MDA-MB-468; CCK-8; 1 µM): 3.25%
CN(C)CCNC(=O)c1ccc(-c2nc3ccc4[nH]ncc4c3c3c2CCC3)cc1 — GI50 (MV4-11; resazurin; 72 h): 100 nM
O=C(CCCCCCSc1ccc2ccccc2c1)NO — viability (HBL1; ATP luminescence; 0.1 µM; 5 days): 112%
NCCC(=O)Nc1ccccc1/N=c1\cc(-c2ccc3c(c2)OCO3)oc2ccccc12 — inhibition (MDA-MB-468; CCK-8; 1 µM): 19.2%
